# Assay outcomes deposited in PubChem BioAssay by The Scripps Research Institute Molecular Screening Center.
# SIAE inh: human SIAE inhibitors, primary screen, biochemical, fluorescence polarization, FP-Rh probe, 1536-well HTS. SIAE FP-Rh probe binding. inhibition, % at 9.66 µM. Sialate O-acetylesterase (Homo sapiens), Q9HAT2. actives 0.69% (n = 370,000);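 active = inhibition above a cutoff: mean of compounds within the control limits plus 3 SD of those, cut at about 17% in these data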;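 also: 0% = plate median of compound wells and 100% = probe without SIAE protein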
# mABHD4 FP: ABHD4 inhibitors, primary screen, biochemical, fluorescence polarization, mouse; AID 720543, 2013; actives 0.54% (n = 370,000); inhibition, % at 8.92 µM; purified mABHD4, FP-Rh probe fluorescence polarization; (Lyso)-N-acylphosphatidylethanolamine lipase (Mus musculus), Q8VD66;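 active = inhibition exceeding the mean over every tested compound plus 3 SD, cut at about 30% in these data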;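 also: 0% = plate median of compound wells and 100% = S159A mutant with DMSO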
# Target sequence (Q8VD66 whole entry, looked up): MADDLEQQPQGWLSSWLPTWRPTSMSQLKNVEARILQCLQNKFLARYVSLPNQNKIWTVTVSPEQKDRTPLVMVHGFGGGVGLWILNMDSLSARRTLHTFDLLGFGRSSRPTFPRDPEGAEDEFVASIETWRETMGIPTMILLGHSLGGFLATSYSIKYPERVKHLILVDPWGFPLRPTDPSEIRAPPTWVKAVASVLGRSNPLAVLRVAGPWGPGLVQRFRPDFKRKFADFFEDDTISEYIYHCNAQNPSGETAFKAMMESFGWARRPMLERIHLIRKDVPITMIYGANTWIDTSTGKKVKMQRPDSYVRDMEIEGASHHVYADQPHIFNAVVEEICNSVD
#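 Doses – 8.92 µM, single dose · Material – wild-type mouse ABHD4 protein · Replication – single well per compound (singlicate) · Measure – percent inhibition of probe binding, normalized to plate controls · Schedule – 45 min compound pre-incubation plus 60 min probe step, 25 °C · Detection – fluorescence polarization with parallel and perpendicular emission, 525/598 nm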
# PRMT1 inh: PRMT1 methyltransferase inhibitors, primary screen, biochemical, fluorescence polarization | Protein arginine N-methyltransferase 1 (Homo sapiens), Q99873 | recombinant PRMT1, activity-based probe fluorescence polarization | inhibition, % at 2.79 µM | actives 1.3% (n = 370,000) | AID 652257, 2013;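 active = inhibition above about 21% made by adding two undisclosed values, limit read from the data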
# Target sequence (Q99873 whole entry, looked up): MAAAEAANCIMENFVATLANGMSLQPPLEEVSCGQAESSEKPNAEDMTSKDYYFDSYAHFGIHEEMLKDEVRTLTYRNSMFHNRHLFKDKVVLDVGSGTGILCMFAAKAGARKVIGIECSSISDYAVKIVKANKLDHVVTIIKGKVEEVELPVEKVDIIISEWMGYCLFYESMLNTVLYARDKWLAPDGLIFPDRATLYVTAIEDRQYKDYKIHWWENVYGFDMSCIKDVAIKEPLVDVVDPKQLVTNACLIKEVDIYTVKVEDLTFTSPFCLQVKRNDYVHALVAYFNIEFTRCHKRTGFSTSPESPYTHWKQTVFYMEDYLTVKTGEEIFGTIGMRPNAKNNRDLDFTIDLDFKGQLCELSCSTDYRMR
# TCR CD3 inh: inhibitors of human TCR-CD3 interaction, primary screen, biochemical, fluorescence, TAMRA-labeled TCR probe; inhibition, % at 9.4 µM; T-cell receptor (TCR); actives 0.37% (n = 360,000);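 also: recombinant mutant TCR 2C K166C tagged with TAMRA read by polarization; 0% = receptor in buffer alone and 100% = receptor with positive control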
# HTRA1 inhibitor: HTRA1 serine protease inhibitors, primary screen, biochemical, fluorescence polarization, HTS | Q92743 | recombinant HTRA1, FP-rhodamine activity-based probe | inhibition, % at 5.96 µM | actives 0.5% (n = 340,000) | AID 504803, 2011; in the data active = inhibition above about 36%;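 also: 0% = enzyme with DMSO and 100% = wells lacking enzyme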
# PAD4 inh: human PAD4 inhibitors, primary screen, biochemical, fluorescence polarization, 1536-well format; AID 485272, 2010; recombinant PAD4, RCA probe fluorescence polarization; inhibition, % at 6.36 µM; actives 0.41% (n = 330,000); Protein-arginine deiminase type-4 (Homo sapiens), Q9UM07;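 active = percent inhibition above a cutoff equal to the mean of all tested compounds plus 3 SD, cut at about 15% in these data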;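 also: 0% = PAD4 with RCA probe and DMSO and 100% = probe without PAD4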
# HTRA1 conf: HTRA1 protease inhibitors, retest, confirmation, biochemical, fluorescence polarization. shares compounds with HTRA1 inhibitor. recombinant HTRA1, FP-rhodamine activity-based probe. inhibition, % at 5.96 µM. actives 66% (n = 1,600);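 active = mean inhibition over three repeats above a set limit taken from the earlier primary screen, cut at about 37% in these data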;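 also: 0% = HTRA1 with DMSO and 100% = wells lacking HTRA1; inhibitors block probe binding so polarization drops and inhibition rises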
# BSA probe FL: compounds interfering with TAMRA-BSA probe, counter-screen for TCR-CD3 interaction inhibitor project, biochemical, fluorescence, TAMRA-labeled BSA. actives 10% (n = 1,200). inhibition, % at 9.4 µM. shares compounds with TCR CD3 inh. AID 652035, 2013. TAMRA-labeled BSA probe fluorescence counterscreen; in the data active = inhibition above about 23%;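 also: 0% = buffer low control and 100% = reference high control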
# TCR-CD3 conf: TCR-CD3 interaction inhibitors, retest, confirmation, biochemical, fluorescence, TAMRA-labeled TCR probe | TAMRA-labeled TCR probe fluorescence binding assay | inhibition, % at 9.4 µM | AID 652036, 2013 | actives 48% (n = 1,200) | shares compounds with TCR CD3 inh
# PRMT1 inh conf: PRMT1 methyltransferase inhibitors, confirmation, biochemical, fluorescence polarization, triplicate; shares compounds with PRMT1 inh; recombinant His-PRMT1, activity-based probe fluorescence polarization; inhibition, % at 2.79 µM; actives 42% (n = 3,300);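 active = mean inhibition across replicates above the hit cutoff derived for the earlier primary screen, cut at about 22% in these data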
# mABHD4 conf: ABHD4 inhibitors, retest, confirmation, biochemical, fluorescence polarization, mouse; shares compounds with mABHD4 FP; purified mABHD4, FP-Rh probe fluorescence polarization; inhibition, % at 8.92 µM; actives 55% (n = 1,800);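 active = mean inhibition across replicates above the hit cutoff set in the primary screen, cut at about 30% in these data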;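 also: 0% = wild-type ABHD4 with DMSO and 100% = catalytically dead S159A mutant with DMSO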
# An asterisk follows results filed as active; x = no result shown. Hits are enriched below; roughly 2.9% of the tested compounds scored in any of these assays. Rule as the data show it, unless noted: active = inhibition above about 19%; inactive = the rest.
SMILES,SIAE inh,mABHD4 FP,PRMT1 inh,TCR CD3 inh,HTRA1 inhibitor,PAD4 inh,HTRA1 conf,mABHD4 conf,others
O=c1cc(-c2ccc(O)cc2)oc2c(O)c(O)c(O)c(O)c12,13,36*,52*,23*,52*,-5,59*,17,BSA probe FL=0;TCR-CD3 conf=38*;PRMT1 inh conf=16
COC1=C[C@H](C(=O)NCCOC(C)=O)[C@H](C)[C@@H](c2ccccc2)CC1=O,8,2,3,x,x,x,x,x,
COCCN=c1scc(-c2cccs2)n1/N=C/c1ccc(O)c(O)c1O,-3,55*,54*,5,79*,-2,67*,x,PRMT1 inh conf=27*
CSc1ccccc1NC(=O)c1ccccc1,5,2,0,0,9,1,x,x,
NS(=O)(=O)c1ccc(N=Nc2c(O)c(C(=O)O)cc3ccccc23)cc1,9,49*,12,-5,45*,-2,9,20,
CCCC(=O)OC[C@H]1CN(C2CCCC2)S(=O)(=O)c2c(Oc3ccc(F)cc3OC)cccc2O1,-1,2,-1,-5,x,x,x,x,
O=C1c2ccccc2C(=O)c2c(/C=C/N3CCCCC3)ccnc21,11,46*,6,7,61*,x,64*,36*,
Nc1cc(N)c(OCC(F)(F)F)cc1OCC(F)(F)F,x,x,x,x,48*,55*,34,x,
COc1ccc2c(c1)CCCN2C(=O)C1CCCN(S(=O)(=O)c2ccc(C(C)(C)C)cc2)C1 (stereo not given),-3,-5,5,x,x,x,x,x,
CCCCCCCCCCCCCCC(O)C[N+](C)(CCO)CCO (stereo not given),-7,45*,-2,0,54*,x,55*,48*,
COc1cc(C=NNc2ccc(S(=O)(=O)Nc3ccccc3C(=O)O)cc2[N+](=O)[O-])ccc1O,13,64*,1,7,49*,6,75*,91*,
CC(Nc1cccc2ccccc12)C(=O)N/N=C/c1ccccn1 (stereo not given),9,48*,25*,-5,46*,-1,5,16,
N[C@H](C(=O)Nc1ccc(Cl)cc1C(=O)c1ccc[nH]1)c1ccccc1,-2,-2,1,x,x,x,x,x,
CC1CCC/C(=C\c2ccc(O)cc2)C1=O (stereo not given),2,0,5,0,5,4,x,x,
COc1cc(CNc2ccc(N3CCCCC3)cc2)ccc1OCC(=O)NC(C)(C)C,7,27,-1,0,41*,-9,8,x,
CC1CCN(C2=C(NS(=O)(=O)c3ccc(Br)cc3)C(=O)c3ccccc3C2=O)CC1,8,41*,2,-2,36*,-9,86*,65*,
Oc1cc2ccccc2cc1-c1n[nH]c(=S)o1,-4,23,26*,2,48*,0,49*,x,PRMT1 inh conf=36*
O=[N+]([O-])c1cc(/C=N/NC(=S)Nc2ccccc2Cl)ccc1Cl,-13,-3,0,-3,-12,0,x,x,
COC(=O)c1cc2c(c3c4cc(F)ccc4n(S(=O)(=O)c4ccc(C)cc4)c13)C(=O)N(Cc1ccccc1)C2,-7,-7,-2,-4,x,x,x,x,
O=C(CCc1ccccc1)N[C@H]1[C@@H](OC(=O)C2CC2)CCC[C@@]12C(=O)N(Cc1ccccc1)c1ccccc12,-5,-7,4,x,x,x,x,x,
c1cc2c3c(cccc3c1)NN=N2,8,33*,6,-1,37*,x,33,27,
O=C(CSc1nnc(-c2ccccn2)o1)Nc1ccccc1,5,2,3,1,-2,-4,x,x,
CCN(CC)C(=O)CSc1ncnc2c1nnn2-c1ccc(OC)cc1,x,x,x,x,-3,1,x,x,
O=C(N/N=C/c1ccc(O)cc1O)c1ccc(CN2C(=O)c3cccc4cccc2c34)cc1,-15,-95,1,27*,38*,-8,32,x,BSA probe FL=-35;TCR-CD3 conf=30*
CC/C(C)=N/Nc1nc2c(c(=O)[nH]c(=O)n2C)n1CCc1ccccc1,3,15,11,1,14,-7,x,x,
SMILES,SIAE inh,mABHD4 FP,PRMT1 inh,TCR CD3 inh,HTRA1 inhibitor,PAD4 inh,HTRA1 conf,mABHD4 conf,others
O=c1c2ccccc2n(Cc2ccno2)n1[C@@H](Cc1ccccc1)Cn1cc(C2CCCC2)nn1,5,-7,-2,x,x,x,x,x,
O=C(CNC(=O)c1ccccc1)NCC(=O)OCC(=O)c1ccc(F)cc1,0,-3,2,-2,10,2,x,x,
COc1ccc(/C=C2\N=C(c3ccc(C)cc3)OC2=O)cc1,-1,5,2,-5,3,0,x,x,
NC(=S)N=Nc1c(O)cc(O)c2[nH]c(=O)ccc12,12,34*,70*,30*,61*,x,43*,77*,
CCC(=O)NC1=C(NC(C)c2ccccc2)C(=O)c2ccccc2C1=O (stereo not given),5,-1,-1,0,-3,-8,x,x,
CCc1ccc(CCNC(=O)OC2CC3CC2[C@H]2CCCCN2[C@H]3C)cc1 (stereo not given in full),1,-1,-3,x,x,x,x,x,
O=C(Nc1ccccc1Cl)OC1CC2CC1[C@H]1CCCCN1[C@H]2Cc1ccccc1 (stereo not given in full),-1,10,0,x,x,x,x,x,
COc1ccccc1N1CCN(C(=O)c2cc3c(C)nn(-c4ccccc4)c3s2)CC1,-3,-4,5,x,x,x,x,x,
O=C(c1cc(O)c(O)c([N+](=O)[O-])c1)c1ccccc1F,14,37*,35*,-2,48*,1,63*,32*,PRMT1 inh conf=12
O=C1c2cc(O)cc(O)c2C(=O)c2c1cc(O)c([C@@H](CO)CCO)c2O,10,56*,13,6,39*,-5,20,51*,
